Reference: ChEMBL document CHEMBL1955769 (Bioorg Med Chem Lett, 2012)
Values after ≈ are worked out from the molar mass of the structure shown.

Legend:
HCT-116 [1] = assay: Induction of cell cycle arrest in human HCT116 cells assessed as accumulation at S phase at 10 uM after 48 hrs by flow cytometry (reference value: 10.4 %); format: functional
In short: (§1)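 HCT116 cells (1.0 × 10^6) were plated for 24 h, then exposed to compound for 24 or 48 h, with 0.1% DMSO as control. DNA staining used a BD Cycletest Plus DNA reagent kit, and phase percentages (subG1, G0/G1, S, G2/M) were scored; data representative of three independent experiments.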

Mus musculus [2] = assay: Toxicity in human HCT116 cells xenografted in BALB/c nu/nu mouse assessed as relative body weight change at 80 mg/kg, po for 14 days measured up to day 16; format: organism-based, HCT-116; design: dose 80 mg/kg, route oral; conditions: in vivo, 336 h
In short: (§2)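 Nude mice bearing HCT116 xenografts of 90–110 mm3, grouped as vehicle (0.1% Tween 80, n = 6) or treated (n = 7); oral dosing at 45 or 80 mg/kg on days 0, 2, 4, 6, 8, 10, 12 and 14. Tumor volume and body weight followed over 16 days; tumor effect given as T/C; two-tailed Student t-test versus control, with standard errors shown.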

HCT-116 [3] = assay: Antitumor activity against human HCT116 cells xenografted in BALB/c nu/nu mouse assessed as suppression of tumor growth at 80 mg/kg, po administered every alternate days for 14 days measured up to 16 days relative to control; format: functional; in short: as §2
HCT-116 [4] = assay: Induction of cell cycle arrest in human HCT116 cells assessed as accumulation at SubG1 phase at 10 uM after 24 hrs by flow cytometry (reference value: 5.7 %); format: functional; in short: as §1
HCT-116 [5] = assay: Antiproliferative activity against human HCT116 cells after 3 days by WST-1 assay; format: functional, cell-based; conditions: HCT-116, 72 h
In short: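 HCT116 human colon cancer cells exposed to compounds for 3 days; growth read by WST-1 assay; IC50 derived from triplicate assays.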

[6] = Half life in BALB/c mouse at 45 mg/kg, po by HPLC-ESI-MS/MS analysis; format: ADME, organism-based; design: dose 45 mg/kg, route oral; conditions: in vivo
[7] = Solubility of the compound in 10 % DMSO/Water; format: physicochemical
HCT-116 [8] = assay: Induction of cell cycle arrest in human HCT116 cells assessed as accumulation at G0/G1 phase at 10 uM after 48 hrs by flow cytometry (reference value: 81.9 %); format: functional; in short: as §1
HCT-116 [9] = assay: Induction of cell cycle arrest in human HCT116 cells assessed as accumulation at G2/M phase at 10 uM after 24 hrs by flow cytometry (reference value: 9.5 %); format: functional; in short: as §1
[10] = Cmax in BALB/c mouse at 45 mg/kg, po by HPLC-ESI-MS/MS analysis; format: ADME, organism-based; design: dose 45 mg/kg, route oral; conditions: in vivo
Mus musculus [11] = assay: Toxicity in human HCT116 cells xenografted in BALB/c- nu.nu mouse assessed as relative body weight change at 45 mg/kg, po administered every alternate days for 14 days measured up to day 16; format: organism-based, HCT-116; design: dose 45 mg/kg, route oral; conditions: in vivo, 336 h; in short: as §2
Histone deacetylase 1 = Histone deacetylase 1 (Homo sapiens, UniProt Q13547); assay: Inhibition of HDAC1
HCT-116 [12] = assay: Induction of cell cycle arrest in human HCT116 cells assessed as accumulation at SubG1 phase at 10 uM after 48 hrs by flow cytometry (reference value: 2.3 %); format: functional; in short: as §1
HCT-116 [13] = assay: Induction of cell cycle arrest in human HCT116 cells assessed as accumulation at S phase at 10 uM after 24 hrs by flow cytometry (reference value: 10.6 %); format: functional; in short: as §1
Histone deacetylase 2 = Histone deacetylase 2 (Homo sapiens, UniProt Q92769); assay: Inhibition of HDAC2
HCT-116 [14] = assay: Induction of cell cycle arrest in human HCT116 cells assessed as accumulation at G2/M phase at 10 uM after 48 hrs by flow cytometry (reference value: 5.4 %); format: functional; in short: as §1
HCT-116 [15] = assay: Induction of cell cycle arrest in human HCT116 cells assessed as accumulation at G0/G1 phase at 10 uM after 24 hrs by flow cytometry (reference value: 74.2 %); format: functional; in short: as §1
HCT-116 [16] = assay: Antitumor activity against human HCT116 cells xenografted in BALB/c nu/nu mouse assessed as suppression of tumor growth at 45 mg/kg, po administered every alternate days for 14 days measured up to day 16 relative to control; format: functional; in short: as §2
[17] = Tmax in BALB/c mouse at 45 mg/kg, po by HPLC-ESI-MS/MS analysis; format: ADME, organism-based; design: dose 45 mg/kg, route oral; conditions: in vivo

Chain of Histone deacetylase 2 (Q92769 whole entry): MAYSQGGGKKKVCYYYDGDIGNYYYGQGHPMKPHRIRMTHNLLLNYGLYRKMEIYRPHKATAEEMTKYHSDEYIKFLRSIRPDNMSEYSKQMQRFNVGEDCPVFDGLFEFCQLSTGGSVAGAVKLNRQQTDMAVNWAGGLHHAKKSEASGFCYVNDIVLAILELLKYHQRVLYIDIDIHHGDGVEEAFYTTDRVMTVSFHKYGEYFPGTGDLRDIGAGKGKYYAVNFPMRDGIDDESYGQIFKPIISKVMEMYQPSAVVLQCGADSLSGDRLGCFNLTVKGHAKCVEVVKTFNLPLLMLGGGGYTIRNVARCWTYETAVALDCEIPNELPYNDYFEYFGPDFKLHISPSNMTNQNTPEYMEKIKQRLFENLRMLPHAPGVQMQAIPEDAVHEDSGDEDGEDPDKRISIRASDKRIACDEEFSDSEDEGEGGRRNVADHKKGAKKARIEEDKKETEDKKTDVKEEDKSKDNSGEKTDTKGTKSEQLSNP
Chain of Histone deacetylase 1 (Q13547 whole entry): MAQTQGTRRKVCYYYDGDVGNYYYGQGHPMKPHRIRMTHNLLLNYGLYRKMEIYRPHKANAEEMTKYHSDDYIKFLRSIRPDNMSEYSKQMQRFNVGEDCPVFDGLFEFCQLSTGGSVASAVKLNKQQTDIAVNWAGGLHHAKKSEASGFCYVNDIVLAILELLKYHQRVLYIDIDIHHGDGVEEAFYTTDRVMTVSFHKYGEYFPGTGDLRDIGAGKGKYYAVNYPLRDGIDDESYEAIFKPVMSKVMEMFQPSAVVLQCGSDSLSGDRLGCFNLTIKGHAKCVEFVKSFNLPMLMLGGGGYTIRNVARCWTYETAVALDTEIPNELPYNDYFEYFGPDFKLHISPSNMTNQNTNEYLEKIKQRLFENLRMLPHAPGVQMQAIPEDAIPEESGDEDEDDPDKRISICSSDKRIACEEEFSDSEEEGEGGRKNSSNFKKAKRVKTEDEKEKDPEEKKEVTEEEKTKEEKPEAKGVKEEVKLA

Row | IC50 (HCT-116 [5]) | half-life [6] | solubility [7] | Cmax [10] | IC50 (Histone deacetylase 1) | IC50 (Histone deacetylase 2) | Tmax [17] | SMILES | Activity (HCT-116 [1]) | Activity (Mus musculus [2]) | T/C (HCT-116 [3]) | Activity (HCT-116 [4]) | Activity (HCT-116 [8]) | Activity (HCT-116 [9]) | Activity (Mus musculus [11]) | Activity (HCT-116 [12]) | Activity (HCT-116 [13]) | Activity (HCT-116 [14]) | Activity (HCT-116 [15]) | T/C (HCT-116 [16])
1 | 490 nM | – | < 100 µg/mL | – | 60 nM | 740 nM | – | Nc1ccc(-c2cccs2)cc1NC(=O)c1ccc(CN(CCO)Cc2ccc3c(c2)OCO3)cc1 | – | – | – | – | – | – | – | – | – | – | – | –
2 | 440 nM | – | – | – | 100 nM | 880 nM | – | Nc1ccc(-c2cccs2)cc1NC(=O)c1ccc(CNC(=O)N2CCOCC2)cc1 | – | – | – | – | – | – | – | – | – | – | – | –
3 | 560 nM | – | 500 µg/mL (≈ 1320 µM) | – | 40 nM | 470 nM | – | CCC(=O)NCc1ccc(C(=O)Nc2cc(-c3cccs3)ccc2N)cc1 | 2.8% | – | – | 4.6% | 75% | 10.7% | – | 1.4% | 5.2% | 20.8% | 79.5% | –
4 | 1200 nM | – | 200 µg/mL (≈ 477 µM) | – | 1170 nM | 3360 nM | – | Nc1ccccc1NC(=O)c1ccc(CN(CCO)Cc2ccc3c(c2)OCO3)cc1 | – | – | – | – | – | – | – | – | – | – | – | –

Continued, compound first:

Row | SMILES | IC50 (HCT-116 [5]) | half-life [6] | solubility [7] | Cmax [10] | IC50 (Histone deacetylase 1) | IC50 (Histone deacetylase 2) | Tmax [17] | Activity (HCT-116 [1]) | Activity (Mus musculus [2]) | T/C (HCT-116 [3]) | Activity (HCT-116 [4]) | Activity (HCT-116 [8]) | Activity (HCT-116 [9]) | Activity (Mus musculus [11]) | Activity (HCT-116 [12]) | Activity (HCT-116 [13]) | Activity (HCT-116 [14]) | Activity (HCT-116 [15]) | T/C (HCT-116 [16])
5 | CCN1CCN(C(=O)NCc2ccc(C(=O)Nc3cc(-c4cccs4)ccc3N)cc2)C(=O)C1=O | 510 nM | 2.2 h | 600 µg/mL (≈ 1220 µM) | 8.3 µM | 50 nM | 670 nM | 1 h | 2.8% | Non-toxic | 47% | 2.3% | 75.3% | 22.4% | Non-toxic | 1.4% | 3.8% | 20.5% | 71.5% | 60%
6 | CN1CCN(C(=O)NCc2ccc(C(=O)Nc3cc(-c4cccs4)ccc3N)cc2)CC1 | 530 nM | – | 1000 µg/mL (≈ 2220 µM) | – | 80 nM | 800 nM | – | – | – | – | – | – | – | – | – | – | – | – | –
7 | Nc1ccccc1NC(=O)c1ccc(CNC(=O)OCc2cccnc2)cc1 [ENTINOSTAT] | 760 nM | – | – | – | – | – | – | 2.2% | – | – | 8.8% | 62.1% | 13.6% | Toxic | 30.2% | 4.9% | 5.5% | 72.7% | 51%
